Experimental data from article PMC2807935 (Naunyn-Schmiedeberg's Archives of Pharmacology, 2010).
Several values for one entry are separate records, joined by “and”; a condition that tells them apart may be missing. Equal entries are not always repeated.

Key:
[1] = cited from earlier work
[2] = test system: PGE2 production in tissue; test: PGE2 concentrations in tissue exudate; type: in vivo, human
How it was run: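 Patients given oral 120 mg or placebo at 7.00 am on postoperative day 1 after non-cemented hip arthroplasty. Hip drain emptied 1 h before each scheduled time (0, 1, 3, 8, 12, 24 h), then exudate collected over 60 min. Exudate centrifuged, supernatant frozen at −30°C. PGE2 measured by enzyme immunoassay (LOQ 15 pg/mL). Times are collection-interval midpoints; changes expressed versus baseline.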

[3] = Pharmacokinetics of oral etoricoxib in plasma, CSF and tissue exudate; type: in vivo, human; conditions: for Tmax: t max
[4] = Secondary clinical parameters: pain scores, analgesic consumption, side effects; type: in vivo, human
[5] = post-dose, monkeys; ref Riendeau et al. [2001]; cited from earlier work
COX-2 = conditions: after a single dose of 120 mg; ref Dallob et al. [2003]; cited from earlier work
plasma proteins = conditions: ref Agrawal et al. [2003b]; cited from earlier work
[6] = at 200 mg; ref Brune and Hinz [2004]; Hinz et al. [2007]; cited from earlier work
[7] = patient R02, 50% of peak concentrations
[8] = patient R06, 50% of peak concentrations

Structure (SMILES): Cc1ccc(-c2ncc(Cl)cc2-c2ccc(S(C)(=O)=O)cc2)cn1 [etoricoxib]
- Time after administration within which etoricoxib interferes with surgical pain ([1]; patients, ref Clarke et al. [2009]): ≤ 2 h
- Time after surgery before which etoricoxib was not analgesic ([1]; thyroid surgery, ref Smirnov et al. [2008]): ≥ 6 h
- PGE2 concentration in tissue exudate, overall for all values (PGE2 Hip, n = 88) ([2]; 120 mg etoricoxib oral, day 1 post-surgery, n = 8, mean (SD)): 11.9 (10.2) ng/mL
- PGE2 concentration in tissue exudate ([2]; 0.5 h after 120 mg oral, midpoint of collection interval, mean (SD)): 18.1 (8.8) ng/mL
- PGE2 concentration in tissue exudate ([2]; 1.5 h after 120 mg oral, mean (SD)): 24.4 (10.5) ng/mL
- PGE2 concentration in tissue exudate ([2]; 2.5 h after 120 mg oral, mean (SD)): 20.9 (16.1) ng/mL
- PGE2 concentration in tissue exudate ([2]; 5.0 h after 120 mg oral, mean (SD)): 16.9 (13.6) ng/mL
- PGE2 concentration in tissue exudate ([2]; 7.5 h after 120 mg oral, mean (SD)): 12.1 (9.3) ng/mL
- PGE2 concentration in tissue exudate ([2]; 9.5 h after 120 mg oral, mean (SD)): 7.9 (6.0) ng/mL
- PGE2 concentration in tissue exudate ([2]; 11.5 h after 120 mg oral, mean (SD)): 6.4 (5.1) ng/mL
- PGE2 concentration in tissue exudate ([2]; 17.5 h after 120 mg oral, mean (SD)): 6.2 (6.2) ng/mL
- PGE2 concentration in tissue exudate ([2]; 23.5 h after 120 mg oral, mean (SD)): 2.3 (0.7) ng/mL
- Duration of the significant PGE2 difference to placebo ([2]; till the end of the observation period): 18 h
- PGE2 concentration in tissue exudate ([2]; time point Pre (baseline), n = 8, mean (SD)): 7.7 (5.4) ng/mL
- Time after medication at which the PGE2 difference to placebo became significant ([2]; tissue exudate samples, material produced about 2 h after medication): 5 h
- CSF concentration ([3]; 1 h later than in plasma): > 29 ng/mL
- CSF concentration at 1 h as part of the peak CSF concentration ([3]; 1 h post-dose): 34%
- Etoricoxib in tissue exudate ([3]; 2.5 h): virtually no drug detected
- Concentration in CSF as fraction of that in plasma at corresponding times ([3]; AUC0–24h and max. concentration ratios): 1/20
- Cmax ([3]; CSF, n = 5, mean (± SD)): 68.4 (30.6) ng/mL
- Time to plateau in plasma and CSF ([3]; both compartments): about 2 h
- Plasma concentration ([3]; during the first hour after 120 mg oral): > 360 ng/mL
- Cmax ([3]; human, CSF, oral, 120 mg, c max, n = 5, mean (± SD)): ~70 ng/mL
- Tmax ([3]; human, CSF, oral, 120 mg, n = 5, median (range)): 8 h
- AUC(0-t) ([3]; human, CSF, po, 120 mg, AUC0–24h, n = 5, 120 mg oral, mean (± SD)): 955 ng·h/mL
- Kp at 8 h ([3]; human, CSF/plasma, oral, 120 mg, CSF/plasma conc. ratio at t max, n = 5, mean (± SD), at 8 h): 0.06
- Kp ([3]; human, CSF/unbound plasma, oral, 120 mg, CSF/plasma ratio of the unbound fractions (CSF/Pu), at equilibrium (2–24 h), estimated): ~0.56
- Cmax ([3]; human, plasma, oral, 120 mg, c max, plasma, n = 5 subgroup, mean (± SD)): 1440 ng/mL
- Cmax ([3]; human, plasma, oral, 120 mg, c max, n = 8 (all patients), mean (± SD)): 1740 ng/mL
- Tmax ([3]; human, plasma, oral, 120 mg, plasma, n = 5 subgroup, median (range)): 4 h
- Tmax ([3]; human, plasma, oral, 120 mg, n = 8 (all patients), median (range)): 3 h
- Individual CSF lag times with respect to (50%) peak plasma concentration ([3]; in all but one case): ≤ 2 h
- Time to meaningful (COX-2 inhibitory) CSF concentrations ([3]; in nearly all patients): ≤ 2 h
- Max. CSF/plasma conc. ratio ([3]; individual maximal concentration ratios, between 3 and 12 h, mean ± SD, n = 5): 7.3 (2.1) %
- Time of peak CSF concentration ([3]; mean concentration-time curve, CSF): 8 h
- Lag time plasma vs. CSF ([3]; mean of patients): 2 h
- Lag time plasma vs. tissue exudate ([3]; mean of patients): 3.8 h
- Lag time plasma vs. tissue exudate ([3]; median of patients, without correction for the delay of sampling): 4 h
- CSF/plasma ratio AUC0–24h ([3]; n = 5, mean (range) of individual ratios): 4.4% and 4.4 (2–7) %
- CSF/plasma conc. ratio at t max ([3]; n = 5, mean (± SD), at 8 h): 6.3 (2.0) %
- t max for CSF/plasma conc. ratio ([3]; n = 5, median (range)): 8 (3–12) h
- Lag time plasma vs. CSF ([3]; patient R01, 50% of peak concentrations): 1 h
- Lag time plasma vs. tissue exudate ([3]; patient R01, with respect to 50% of peak concentrations): 4 h
- Lag time plasma vs. CSF [3, 7]: 2 h
- Lag time plasma vs. tissue exudate [3, 7]: 4 h
- Lag time plasma vs. CSF ([3]; patient R05, in brackets: invalid data due to missing values): (2) h
- Lag time plasma vs. CSF [3, 8]: 0 h
- Lag time plasma vs. tissue exudate [3, 8]: 1.5 h
- Lag time plasma vs. tissue exudate ([3]; patient R07, 50% of peak concentrations): 6.5 h
- Lag time plasma vs. CSF ([3]; patient R07, in brackets: invalid data due to missing values): (3) h
- Lag time plasma vs. CSF ([3]; patient R09, 50% of peak concentrations): 7 h
- CSF peak concentration ([3]; patient R09, 8 h post-medication): 108 ng/mL
- Median CSF lag time with respect to 50% of the peak concentration in plasma ([3]; patient R09 not included): 0.5 h
- Range of CSF lag time with respect to 50% of the peak concentration in plasma ([3]; patient R09 not included): 0 to 2 h
- Lag time plasma vs. tissue exudate ([3]; patient R10, 50% of peak concentrations): 3 h
- Lag time plasma vs. CSF ([3]; patient R10, in brackets: invalid data due to missing values): (0) h
- Lag time plasma vs. CSF ([3]; patient R12, 50% of peak concentrations): 0 h
- Perioperative side effects ([4]; 120 mg oral on postoperative day 1): no perioperative side effects related to the administration of etoricoxib
- Postoperative pain and opioid consumption versus placebo ([4]; both groups received standard IT and parenteral pain medication, study not designed to detect differences): no meaningful differences
- Onset of antipyretic action [5]: about 2 h
- Ex vivo whole blood IC50 of COX-2 inhibition (COX-2): about 360 ng/mL
- Bound to plasma proteins (plasma proteins): 92%

Structure (SMILES): Cc1ccc(-c2cc(C(F)(F)F)nn2-c2ccc(S(N)(=O)=O)cc2)cc1 [celecoxib]
- Bioavailability [6]: 20–60%
